Screening data from PubChem BioAssay.
KCNQ1 inh: blocks the human KCNQ1 potassium channel; CHO-K1 KCNQ1, FluxOR thallium flux fluorescence; hits give high values; 1.3% of 310,000 active; P51787; B-score at 10 µM;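 active = compounds whose thallium flux B-score, printed positive for inhibition, exceeds three library SD while starting fluorescence stays within three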;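 also: channel opened by potassium depolarization with thallium stimulus after 20 min compound exposure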
KCC2 mod: modulators of human KCC2 chloride dependent transport; 2.2% of 190,000 active; KCC2 cells, thallium flux FluoZin-2 fluorescence; B-score of Tl+ flux slope (higher = more flux/activation; lower = inhibition) at 10 µM; Q9H2X9;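 active = thallium flux slope and its plate-corrected score both differing from the plate sample mean at a set confidence after two filtering rounds, in either direction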;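 also: slope of fluorescence scaled to starting intensity during 10 to 20 s after thallium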
KCNK9 block: human KCNK9 channel inhibition | Q9NPC2 | HEK293 KCNK9, FluxOR thallium flux fluorescence; hits give low values | B-score at 10 µM | 1.2% of 310,000 active;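 active = ratio B-score over 3 SD below the library mean, with starting fluorescence within 5 SD of its mean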;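 also: negative B-score means less thallium flux so channel inhibition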
KCNK3 inh: human KCNK3 channel inhibition, primary screen. CHO-KCNK3 thallium flux, FluxOR fluorescence; hits give low values. 0.84% of 340,000 active. B-score at 10 µM. O14649;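 active = B-score under library mean minus 4 SD, starting fluorescence ratio at most library mean plus 5 SD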;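 also: more negative B-score means stronger inhibition of thallium flux through KCNK3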
KCNQ1 act: human KCNQ1 channel potentiation or activation | AID 2648 | B-score at 10 µM | P51787 | CHO-K1 KCNQ1, thallium flux FluxOR fluorescence; hits give high values | 0.35% of 310,000 active;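 active = fluorescence ratio B-score, a plate-corrected score, at least three library SD, with initial intensity B-score within 5 SD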
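System: Stable KCNQ1 CHO-K1 line | Incubation: 90 min dye loading and 20 min compound exposure, both at room temperature | Measure: Ratio B score | Medium: Assay buffer for compound exposure, DMSO matched across wells | Compound dosing: Single-concentration screen | Probe or stimulus: K+/Tl+ depolarizing stimulus | Measured by: Kinetic FluxOR fluorescence, 10 s baseline plus 110 s post-stimulus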
hERG rescue: hERG (human) protection from proarrhythmic block; Q12809; CHO-hERG, FluxOR thallium flux, dofetilide IC70 present; activation (rescue from dofetilide block), less the hit threshold, % at 10 µM; 0.51% of 310,000 active; AID 1511;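 active = activation above the mean of controls blocked by dofetilide plus 5 SD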;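 also: thallium influx through hERG after potassium depolarization seen as dye fluorescence rise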
KCNQ1 block val: reconfirmed blocker of the human KCNQ1 potassium channel. shares compounds with KCNQ1 inh. KCNQ1 cell line, FluxOR thallium flux fluorescence. inhibition, % at 10 µM. 93% of 1,600 active. AID 588353;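 active = primary screen active, with duplicate mean exceeding buffer control mean plus 3 SD of buffer wells, cut at about 28% in these data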;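 also: 0% = buffer control ratio and 100% = XE991 inhibitor control ratio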
CHO Tl flux: counter-screen for KCNQ1 inhibitors: effect in parental CHO cells | shares compounds with KCNQ1 inh | 21% of 1,600 active | fluorescence ratio (Tl flux) at 10 µM | parental CHO-K1, FluxOR thallium flux fluorescence ratio; hits give low values; zero means no signal rise above baseline;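 active = mean of duplicate thallium-flux fluorescence ratios in parental host cells more than 5 SD below the buffer control mean, cut at about 0.38 in these data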;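 also: ratio is peak minus minimum fluorescence divided by baseline fluorescence; actives read low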
KCNQ1 APC inh: human KCNQ1 inhibition validated by electrophysiology | calls only at 10 µM | KCNQ1-CHO cells, automated patch clamp current | AID 624120 | 20% of 490 active | shares compounds with KCNQ1 inh;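 active = KCNQ1 current drop exceeding 3 SD of negative control wells, seen in both duplicate runs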;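 also: steady state current during a 2 s step from -80 to +40 mV; negative values mean current inhibition and positive values mean potentiation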
KCNQ2 inh: rat KCNQ2 inhibition in KCNQ1 inhibitor specificity screen; 71% of 1,600 active; shares compounds with KCNQ1 inh; AID 651746; inhibition, % at 10 µM; KCNQ2 cells, FluxOR thallium flux fluorescence;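 active = mean percent inhibition of the KCNQ2 thallium signal more than 5 SD above the buffer-only control wells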;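 also: KCNQ2 expressed in CHO cells; 0% = buffer control wells and 100% = XE-991 inhibitor control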
KCNQ1 KCNE1 spec: selectivity of KCNQ1 inhibitors: inhibition of human KCNQ1/KCNE1 channel. shares compounds with KCNQ1 inh. inhibition, % at 10 µM. AID 652147. KCNQ1/KCNE1 cells, FluxOR thallium flux fluorescence. 77% of 1,600 active;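 active = mean percent inhibition of duplicate wells above the buffer-only control mean plus 3 SD of those controls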;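 also: 0% = buffer only wells and 100% = XE-991 inhibitor control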
KCNK3 confirm: confirmation of human KCNK3 two-pore domain potassium channel inhibitors | shares compounds with KCNK3 inh | ratio percent of control, % at 10 µM | CHO-KCNK3 thallium flux, FluxOR fluorescence; 0% buffer, 100% carvedilol maximal block | 99% of 2,400 active;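 active = ratio percent of control, averaged over triplicates, above buffer control mean plus 5 SD, cut at about 64% in these data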;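 also: ratio is the fluorescence rise from min to max over baseline after thallium stimulus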
KCNK3 noninduced: counter-screen for KCNK3 inhibitors: effect in non-induced cells | shares compounds with KCNK3 inh | non-induced KCNK3 parental cells, FluxOR thallium flux; hits give low values | thallium flux ratio (lower = more inhibition) at 10 µM | 40% of 2,400 active;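 active = thallium flux ratio, averaged over three wells, more than 5 SD below the buffer control mean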;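 also: host cells are CHO cells without KCNK3 induction; ratio is peak minus trough fluorescence over baseline then normalized to buffer controls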
An asterisk follows results filed as active; i = inactive; · = no result given; + = active, no number. A selection: hits, their analogues and other compounds. The true share with any hit is near 4.1%.

SMILES	KCNQ1 inh	KCC2 mod	KCNK9 block	KCNK3 inh	KCNQ1 act	hERG rescue	KCNQ1 block val	CHO Tl flux	KCNQ2 inh	KCNQ1 KCNE1 spec	others
O=C(c1ccco1)c1cn(Cc2ccccc2Cl)c2ccccc12	7*	·	-7.5*	i	i	-6	91*	0.38	102%*	152%*	KCNQ1 APC inh=i
O=C1NC(=O)C(Nc2ccccc2)C(=O)N1	·	·	·	i	·	·	·	·	·	·
CC1(C)OC(c2ccccc2)=C/C(=C/C=C2C(=O)NC(=S)NC2=O)O1	15*	-1.6	i	·	i	-18	82*	0.34*	i	i
CCN(CC)c1ccc(/C=C/[N+](=O)[O-])cc1	6*	i	i	-14*	i	-45	·	·	·	·	KCNK3 confirm=133*;KCNK3 noninduced=0.09*
Oc1cc(Cl)ccc1Oc1ccc(Cl)cc1Cl	9*	·	-7.3*	i	i	-6	52*	0.46	i	86%*
C1CCC2CCCCC2C1 (configuration not stated)	·	·	·	i	·	·	·	·	·	·
Nc1ccc2ccc3cccc[n+]3c2c1	24*	·	i	i	i	-44	+	0.0075*	i	i
CCN1CCC(NCC2CCCCC2)CC1	i	·	i	i	i	-8	·	·	·	·
c1ccc(C2NCCc3[nH]cnc32)cc1 (configuration not stated)	i	·	i	i	i	-9	·	·	·	·
COc1ccc(-n2c(C)nc3ccccc3c2=O)c([N+](=O)[O-])c1	i	·	i	i	i	-6	·	·	·	·
O=C(Nc1ccc(Cl)cc1)N1CC2CC(C1)c1cccc(=O)n1C2 (configuration not stated)	i	·	i	i	i	-9	·	·	·	·
CN1CCN(CC#CCOc2ccc(Cl)cc2)CC1	i	·	i	i	i	9.8*	·	·	·	·
Cc1cc[n+](Cc2ccccc2)cc1	i	·	i	i	i	-2	·	·	·	·
Cc1ccc(NC(=O)c2cc(-c3ccccc3)n(CCCN3CCOCC3)c2C)cc1	6*	·	i	i	i	-8	81*	0.45	62%*	125%*
CCOP(=O)(C#CC(C)(C)C)C(C)(O)c1ccccc1 (configuration not stated)	i	0.32	i	i	i	-9	·	·	·	·
Oc1ccccc1CN(CCc1ccccc1)Cc1ccccc1	9*	·	-7.9*	-8.9*	i	-9	108*	0.39	97%*	130%*	KCNQ1 APC inh=i;KCNK3 confirm=120*;KCNK3 noninduced=0.14*
